# Assays:
# [1] = tested on: Salmonella typhimurium TA1535; assay type: cell-based; conditions: NaN3 1 μg/plate alone, no bichalcophene
# Method in brief: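 Overnight S. typhimurium TA1535 diluted 10−7, shaken 30 min at 37°C in phosphate buffer with NaN3 (1 μg/plate) plus test compound (10 and 20 μM, or 5 and 10 μM for two compounds) or NaN3 alone. Colonies counted on triplicate plates after 24 h and compared with untreated bacteria. ANOVA with Fisher's PLSD, P<0.05.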
# [2] = tested on: Salmonella typhimurium TA1535; assay: Antimutagenicity assay against sodium azide; assay type: cell-based
# Method in brief: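 S. typhimurium TA1535 exposed at 37°C for 30 min to test compound (10 and 20 μM, or 5 and 10 μM for two compounds) and NaN3 (1 μg/plate). Pre-exposure adds NaN3 after the 30 min compound step; co-exposure combines all three together. Plated on minimal glucose agar; revertants counted after 48 h, triplicate. Mutant frequency = mutant colonies/viable colonies.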
smiles,measurement,setting,value
"[N-]=[N+]=[N-].[Na+] [NaN3, sodium azide]","Viability, % of control",[1],105 % of control
same,"Viability, colonies/plate",[1],36.9 ± 4.3 colonies/plate
same,"NaN3 mutagenicity, revertant colonies/plate","[2]; NaN3 1 μg/plate alone, spontaneous 34.3 ± 4.0",384.7 ± 14.7 (0) revertant colonies/plate
same,Mutant frequency,"[2]; NaN3 alone, mutant colonies (Table 6)/viable colonies (Table 3)",10.43 (100)
